In the EternaBench riboswitch data:

Tested on: MS2 coat protein
Assay: apparent Kd, MS2 coat protein; higher = weaker binding; RNA-MaP array
In short: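 RNA designs were transcribed from sequenced DNA templates on an Illumina sequencing chip and then incubated at room temperature with fluorescently labeled MS2 coat protein at 1.5 nM to 3 μM, with or without input ligand, in Tris-HCl pH 7.5 buffer containing KCl, MgCl2, BSA, DTT, tRNA and Tween20. Incubation lasted 0.8–1.5 h at the lowest protein concentrations and 10–20 min at the highest. Apparent Kd is the median of binding-curve fits made for each cluster. Designs measured on fewer than 10 clusters were excluded.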

[1] = designed as: ON switch for flavin mononucleotide, no ligand
[2] = ligand present: flavin mononucleotide, designed as: ON switch for flavin mononucleotide
[3] = designed as: OFF switch for flavin mononucleotide, no ligand
[4] = ligand present: flavin mononucleotide, designed as: OFF switch for flavin mononucleotide
[5] = designed as: OFF switch for theophylline, no ligand
[6] = ligand present: theophylline, designed as: OFF switch for theophylline
[7] = designed as: ON switch for theophylline, no ligand
[8] = ligand present: theophylline, designed as: ON switch for theophylline

Row | Sequence | apparent Kd [1] [nM] | apparent Kd [3] [nM] | apparent Kd [4] [nM] | other results
1 | CUUUAACAUGAGGAUCACCCAUGUCCGAUGAAUUUAGGAUAUCGCAUUGGUCGUAUGAGGCGAGAAGGAAAUUGUC | 28.4 | – | – | apparent Kd [2]: 12.8 nM
2 | CAGACCCGGCGGGAGGAUAUACGAGAGAACACAUGAGGAUCACCCAUGUUGCACUAAACAGCGUGGUAGAAGGCCCAUCAUCUGUA | 56.8 | – | – | apparent Kd [2]: 11.9 nM
3 | CGUGUAGGGUAGGAUAUUCGAACACCACAAGGAGAAGAAGGACCUACAUGAGGAUCACCCAUGUGGUUAAUGGC | – | 112 | 225 | –
4 | GCACAAUUAGGAUAUACAUGGGUAUAGGGUGAGACGAAUGCACAUGAGGAUCACCCAUGUAGAAGGAAUCGUCA | – | 303 | 332 | –
5 | AAGGCUACGACCGAUACCAGUAGACGGCAUUCGUAGGAGAACAUGAGGAUCACCCAUGUCUACCCUUGGCAGCGGAAAAUACACU | – | – | – | apparent Kd [5]: 13.5 nM; apparent Kd [6]: 39.8 nM
6 | CGUUAAGAACAGAAGGCCGAGAUAAUGUUCAGCGGAGGAUAUGUGGAAGAUAGAACAUGAGGAUCACCCAUGUCAACUAGUACC | 6.01 | – | – | apparent Kd [2]: 5.82 nM
7 | GAUUGCAUCGAUUCUCCACUCGCACCUGAUACCAGCGAUAGAAUUCGCCCUUGGCAGCAGUACACAUGAGGAUCACCCAUGUUAU | – | – | – | apparent Kd [5]: 30.7 nM; apparent Kd [6]: 75 nM
8 | UCGUUGCCAUGAGGAUAUCGUGUCAAGACAGGCAAGUGACCGUACAUGAGGAUCACCCAUGUAAACGAGAAGGCAUAGUCAUGG | – | 17 | 13.9 | –
9 | UCUAUACAUGAGGAUCACCCAUGUCAGGAUAUAAGCACCGGGCGAUUGUCACGCGGCCUUAGAAGGGACAGGAA | – | 17.4 | 28.8 | –
10 | ACUGAGUAAGGAUAUCCAUCAUACUAACGACGCGGAAAGAAGGAGAAGGUACAUGAGGAUCACCCAUGUGAAAA | – | 12.3 | 11.1 | –
11 | UUAGGUUAUAAAGUGACAUGAGGAUCACCCAUGUGCUCACAGAGAAGGUUAUACCUACAGGCUAUAAAGGAUAUCUCCUAAAUU | – | 12.3 | 8.73 | –
12 | AUACACAGAGUUAGGAUAUCUACAUAAAACAAAAUAGAGAAGGAACAUGAGGAUCACCCAUGUAAUGAUCAAAC | – | 9.99 | 9.45 | –
13 | CCGACUCGCGUAGAGGAUAUGUAAUAAAAUACAUGAGGAUCACCCAUGUGAGACCGGGUGUCUCCACAGAAGGCUAUCGUGUCGUA | 133 | – | – | –
14 | ACCCGAGAUACAGGAUAUGCGUCCGCGUGAGCCAUGGUUAAAGCACAUGAGGAUCACCCAUGUUGGCAGAAGGGAAUCUCAUGA | – | 53.7 | 19.3 | –
15 | UGAGUAAGCGAGGAUAUUGGGCGCGUACGUGGUCAAGAAGGCGCAACAUGAGGAUCACCCAUGUGCUUCUCUUG | – | 15.7 | 29.2 | –
16 | CGUAUUGCUCGUUAGGAUAUCCAAUCUGAAACAUGAGGAUCACCCAUGUAGCCAGCAUCACAUGAGGAGAAGGAACAAGAUAAACG | 16.6 | – | – | apparent Kd [2]: 8.89 nM
17 | GUGGGACAUGAGGAUCACCCAUGUGACGAUACCAGUCAAUUGAUGGACCCUUGGCAGCGUUGGUAUUGCGGGUAGGCGAGAUAAG | – | – | – | apparent Kd [7]: 43.2 nM; apparent Kd [8]: 45.4 nM
18 | GAAAGAUGAGGAUAUACAUGAGGAUCACCCAUGUGAUUAAAUUGAACACCGAAUUACUGUAGAAGGCAUAAACC | – | 19.9 | 16.8 | –
19 | CGUAGGAUCGUGGAUACCAGUACCGCCCACGACAUGAGGAUCACCCAUGUAGGUAAUCUUUACCCUUGGCAGCCAUUUUUUUCUG | – | – | – | apparent Kd [7]: 45.6 nM; apparent Kd [8]: 52.9 nM
20 | AUUUCAUGUGUAGGAUAUCGCAUUCAGAACUAGCCAUCCACAUGAGGAUCACCCAUGUGUGCGGGCGAGAAGGACACGAGGGCA | 9.72 | – | – | apparent Kd [2]: 7.55 nM
21 | UGACUAAAGGAGAAGGGCCACUCCAUUACUUCGGCAGGAUAUCCAUAAACAUGAGGAUCACCCAUGUACAUACAUUGGACGGCG | 8.62 | – | – | apparent Kd [2]: 7.73 nM

Row | Sequence | apparent Kd [1] [nM] | apparent Kd [3] [nM] | apparent Kd [4] [nM] | other results
22 | GUGAAGAUCCUAGGAUAUGAGACACCCGUAAGCUCAGAAGGAGGACGCGUAGAGGGUAACAUGAGGAUCACCCAUGUGAGUAAG | 16.9 | – | – | apparent Kd [2]: 12.2 nM
23 | AGUGGUGGGAAGGAUAUCUUCCGGCGUUAGCCUAGAGAAGGUCCCACAUGAGGAUCACCCAUGUUGACAUCGGU | – | 373 | 183 | –
24 | GCUCACAUGAGGAUCACCCAUGUCACGAGGUGAUGAUGAACAAGAAGGAAACUCAUAUGAUCAGUUUAGGAUAUUGCCCAGCGA | – | 791 | 460 | –
25 | GGUCAACGAUUUUACAUGAGGAUCACCCAUGUUACGGUCGCCGAGGAUAUGUCAGGAUUAUCACAACAGAAGGCGGAAGACACC | 16.5 | – | – | apparent Kd [2]: 9.4 nM
26 | CAUUGGGUCAGUUCGACAUGAGGAUCACCCAUGUAGUUAACGAGAAGGAGUACCAGCCUAAGUGACUAGGAUAUCGAUAAGUGG | – | 37.3 | 38.7 | –
27 | CAUGCUUGCGAGGAUAUAAGGUUCUCCCUGUUCUUAGAAGGCGCAACAUGAGGAUCACCCAUGUUCCUACCGAA | – | 43 | 283 | –
28 | UCUAUGUUAGGAUAUCUGUUGCAUGCCUGGCCGCGAUGCAAAGAGAAGGAACAUGAGGAUCACCCAUGUCAUAU | – | 19.3 | 41.6 | –
29 | AAAACUACAGAUACCUUAACAUGAGGAUCACCCAUGUGAGCUGAGGAUAUGUCCACGCUUUAAGGACAGAAGGCAGGAGCAUAG | – | 25.2 | 36.9 | –
30 | AGACUUAGACAAGGAUAUGGUGAGGCCACCUUACAUGAGGAUCACCCAUGUCUAGAGAUCCUGUGCCAGAAGGUGUAGUUGGAC | 312 | – | – | apparent Kd [2]: 75.7 nM
31 | ACAUCGAGGCGAGGAUAUAUGACAUGAGGAUCACCCAUGUCUGCGUGAUCGUCGAACAAAUGUUCAUAGAAGGCGCUAGAAAUG | – | 112 | 20.6 | –
32 | GUCAUCUGUUUAGGAUAUGCGGUAGACACCGGGCGAGAAACAUGAGGAUCACCCAUGUUCGGAUUGCAGAAGGAAACGGCAAUA | 13.6 | – | – | apparent Kd [2]: 17 nM
33 | ACUGGUUCGGUUGUCACACAUGAGGAUCACCCAUGUAAGGUAGAGGAUAUCGCUCCGUCCUUCGGCGAGAAGGCUAUUCGACGC | – | 13 | 10.3 | –
34 | AUCAUGUAAGGAUAUGCCGAACCUGUUUUGUCGCGGUUAAAGCAGAAGGUACAUGAGGAUCACCCAUGUUAAAU | – | 56.2 | 54.4 | –
35 | CGACAUUCAGGAUAUACAUGAGGAUCACCCAUGUUGAGAAGCACAAGAUACCAUAAAAGUAGAAGGGAACAAAA | – | 13.3 | 9.81 | –
36 | GCAGUGCGUGAGGAUAUGUGAGUGAACACACACACAGAAGGCACAACAUGAGGAUCACCCAUGUUCCUGGUGCC | – | 7.62 | 7.95 | –
37 | CAACUGGCAGAGGAUACCAGAUCAUUUAGAAACAUGAGGAUCACCCAUGUCGUAAGGAUAAUCCCUUGGCAGCCUAUCCGCCUCG | – | – | – | apparent Kd [7]: 13.2 nM; apparent Kd [8]: 10.8 nM
38 | ACCAUCAUUGUUAGGAUAUGUAGAGUACUGAGGCUACAGAAGGAACAUGAGGAUCACCCAUGUGUUUCGGUGUA | – | 31 | 126 | –
39 | UGGUAGCCACACUUCAAACAUCGACAAGAUACCAGUUAAUCAACGAACCCUUGGCAGCUUCGUACAUGAGGAUCACCCAUGUGGA | – | – | – | apparent Kd [5]: 18.2 nM; apparent Kd [6]: 23 nM
40 | CGUUAGACAGGAUAUACACUGGGAAGCGCGGUUUGCGGGAGACAUGAGGAUCACCCAUGUAGAAGGGUCCGGCA | – | 9.14 | 9.4 | –
41 | AGACAUGGCGGAUAGGAUAUGUGGGCGUCUACAUGAGGAUCACCCAUGUUGCUCGGAUGCAAUCUACAGAAGGAUCGACCCAGUGC | 106 | – | – | apparent Kd [2]: 16.1 nM
42 | CCUUCAGAUGAGAAGGCCAUCUACGGCUGGACACGGCAGUAACAUGAGGAUCACCCAUGUUUAAUGGAGGAUAUCAACGGAAGC | 12.3 | – | – | apparent Kd [2]: 8.94 nM
